Drawing on ChEMBL document CHEMBL4190210, “Derivatives of the Lignan 7'-Hydroxymatairesinol with Antioxidant Properties and Enhanced Lipophilicity” (J Nat Prod, 2017), this text covers IC50, logP and logKw for 14 compounds.

A short description of series [1]: Antioxidant activity assessed as DPPH radical scavenging activity at test compound/DPPH volume ratio 1:1 after 1 hr by UV-spectrophotometric method. The format is functional. The essentials:
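DPPH 200 µM in methanol. Antioxidant stocks were 1 mM in methanol, diluted to 2–200 µM. The reaction was started by adding 1 mL DPPH solution to 1 mL antioxidant solution (1:1). Samples were incubated 1 h, an interval chosen from a time-course study.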
A general note: The DPPH test is a chemical assay of radical scavenging.

A short description of series [2]: Lipophilicity, log P of the compound. As to conditions: octanol/water. The series is classed as physicochemical.
Series [3] in a line: Lipophilicity, log Kw of the compound by reversed-phase UHPLC analysis. The series is classed as physicochemical. The conditions noted are these: water/acetonitrile. The essentials:
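Binary elution with water and acetonitrile, each containing 0.1% formic acid. Detection by UV at 254 nm and by negative/positive ESIMS selected ion monitoring.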

Series [4] in a line: Antioxidant activity assessed as DPPH radical scavenging activity at test compound/DPPH volume ratio 3:1 incubated under dark condition for 30 mins by spectrophotometric method. The format is functional.

A word on the IC50: it is the concentration that gives 50% inhibition. For the compound `CCCCCCCC(=O)OC(c1ccc(O)c(OC)c1)[C@H]1COC(=O)[C@@H]1Cc1ccc(O)c(OC)c1` (stereo partly specified), the concentration for half-maximal inhibition (IC50) in series [1] stood at 24.1 µM. Same read-out and setting: then `Cc1cc(C(C)(C)C)c(O)c(C(C)(C)C)c1` [BUTYLATED HYDROXYTOLUENE], with 34 µM.

A word on the logP: it is the decadic logarithm of the partition coefficient of the neutral form, usually between octanol and water. Read a high logP as higher lipophilicity. Consider `CCCCCCCCOC(=O)c1cc(O)c(O)c(O)c1` [OCTYL_GALLATE], for which, in series [2], the logP was determined as 4.1.

Compound `CCCCCCCCCCCC(=O)O[C@@H](c1ccc(O)c(OC)c1)[C@H]1COC(=O)[C@@H]1Cc1ccc(O)c(OC)c1` returned a logKw in series [3] of 3.68.

Consider `CCCCCCCCCCCCCCCCCC(=O)OC(c1ccc(O)c(OC)c1)[C@H]1COC(=O)[C@@H]1Cc1ccc(O)c(OC)c1` (stereo partly specified), for which the IC50 in series [1] stood at 25.2 µM.

As for `CCCCCCCCCCCCCCCCCC(=O)O[C@H](c1ccc(O)c(OC)c1)[C@H]1COC(=O)[C@@H]1Cc1ccc(O)c(OC)c1`, the logKw in series [3] is 5.43.

As for `CCCCCCCCCCCCCCCCCC(=O)O[C@@H](c1ccc(O)c(OC)c1)[C@H]1COC(=O)[C@@H]1Cc1ccc(O)c(OC)c1`, the logKw in series [3] turned out to be 5.5.

Turning to `Cc1c(C)c2c(c(C)c1O)CC[C@@](C)(CCC[C@H](C)CCC[C@H](C)CCCC(C)C)O2` (racemic) [ALPHA-TOCOPHEROL], the half-inhibitory concentration (IC50) in series [1] came out at 23.5 µM. The compound `CCCCCCCC(=O)O[C@H](c1ccc(O)c(OC)c1)[C@H]1COC(=O)[C@@H]1Cc1ccc(O)c(OC)c1` had a logKw in series [3] of 3.06.

Compound `COc1cc(C[C@H]2C(=O)OC[C@@H]2[C@H](O)c2ccc(O)c(OC)c2)ccc1O` [HYDROXYMATAIRESINOL] gave a logKw in series [3] of 1.49. Further, the concentration for half-maximal inhibition (IC50) in series [1] was 20 µM. Consider `O=C1O[C@H]([C@@H](O)CO)C(O)=C1O` [ASCORBIC ACID], for which the IC50 was determined as 20.3 µM in series [1] and 12.6 µM in series [4].

With `CCCCCCCCCCCC(=O)O[C@H](c1ccc(O)c(OC)c1)[C@H]1COC(=O)[C@@H]1Cc1ccc(O)c(OC)c1`, the logKw in series [3] is given as 3.63. With `CCCCCCCCCCCC(=O)OC(c1ccc(O)c(OC)c1)[C@H]1COC(=O)[C@@H]1Cc1ccc(O)c(OC)c1` (stereo partly specified), the IC50 in series [1] turned out to be 24.5 µM.

As to `CCCCCCCC(=O)O[C@@H](c1ccc(O)c(OC)c1)[C@H]1COC(=O)[C@@H]1Cc1ccc(O)c(OC)c1`, in series [3], the logKw amounted to 3.12.
